Bioassay records from PubChem.
Compounds with a hit are over-represented: about 3.5% of the library has one in this group of screens.
RGS4 pot = RGS4 potentiators or activators, primary screen, cell-based, HEK293 M3R inducible RGS4, calcium flux | carbachol calcium flux Fluo4; stronger effect = lower value | B-score at 10 µM | 0.92% of 310,000 active | AID 463111, 2010;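 active means B-score of the integrated calcium signal more than 4 SD below the library mean, with starting fluorescence not abnormally high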;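 further: negative B-score means reduced calcium response which marks RGS4 activation or potentiation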
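Detection: kinetic calcium fluorescence imaging with Fluo4-AM dye, 2 µM / Material: HEK293 cells with stable M3R and inducible RGS4 / Schedule: recording 10 s baseline at 1 Hz, 100 s post-agonist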
RGS4 block = RGS4 inhibitors, primary screen, cell-based, HEK293 M3R inducible RGS4, calcium flux. Regulator of G-protein signaling 4 (Homo sapiens), P49798. Fluo-4 calcium flux; stronger effect = higher value; triggered by carbachol at its EC20. B-score at 10 µM. 0.45% of 310,000 active. AID 463165, 2010;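 active means B-score, a plate-corrected calcium signal, over three deviations above library mean, with baseline fluorescence within five deviations of library mean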;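 further: RGS4 expression induced by doxycycline in cells with stable M3 receptor; B-score is computed from the integrated fluorescence ratio over baseline after carbachol; higher B-score means a larger calcium signal and so more RGS4 inhibition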
Target sequence (P49798 whole entry, looked up): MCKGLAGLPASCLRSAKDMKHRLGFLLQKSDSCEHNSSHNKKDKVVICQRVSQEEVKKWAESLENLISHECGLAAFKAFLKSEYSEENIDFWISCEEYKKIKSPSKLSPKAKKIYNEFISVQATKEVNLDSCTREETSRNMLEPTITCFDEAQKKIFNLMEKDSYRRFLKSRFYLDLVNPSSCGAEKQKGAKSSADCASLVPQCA
MrgX1 antag = antagonists of human MrgX1 receptor, primary screen, HEK293 cells, Fluo-4 calcium flux; BAM8-22 antagonism; stronger effect = lower value; B-score at 10 µM; 1.3% of 310,000 active; Mas-related G-protein coupled receptor member X1 (Homo sapiens), Q96LB2; AID 588676, 2011;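 active means calcium-response B-score plate-corrected more than 3 library SD below zero, starting fluorescence within 5 deviations, no agonist response on first addition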;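 further: peak minus trough fluorescence over baseline after final BAM8-22 challenge near maximal dose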
Target sequence (Q96LB2 whole entry, looked up): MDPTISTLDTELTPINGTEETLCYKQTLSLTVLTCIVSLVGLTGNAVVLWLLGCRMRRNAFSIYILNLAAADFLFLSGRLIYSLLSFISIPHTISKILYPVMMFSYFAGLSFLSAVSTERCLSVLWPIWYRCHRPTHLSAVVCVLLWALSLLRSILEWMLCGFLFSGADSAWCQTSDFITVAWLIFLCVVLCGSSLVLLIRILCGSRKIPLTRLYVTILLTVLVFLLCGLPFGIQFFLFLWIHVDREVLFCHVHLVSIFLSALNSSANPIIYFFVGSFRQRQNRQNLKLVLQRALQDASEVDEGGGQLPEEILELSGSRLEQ
MrgX1 ag = agonists of human MrgX1 receptor, primary screen, HEK293 cells, Fluo-4 calcium flux; Fluo-4 calcium fluorescence, agonist mode; stronger effect = higher value; B-score at 10 µM; AID 588627, 2011; Mas-related G-protein coupled receptor member X1 (Homo sapiens), Q96LB2; 0.44% of 310,000 active;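 active means calcium response B-score plate-corrected fluorescence ratio at least 3 library SD, with starting fluorescence B-score inside 5 SD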
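Material: MrgX1-expressing HEK293 cells / Dosing: compound as first of three additions / Incubation: overnight seeding, then 1 h dark dye loading / Signal: Fluo-4 NW calcium fluorescence / Evaluation: B-scored fluorescence response ratio / Benchmarks: positive and negative control wells on each plate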
MrgX1 allo act = positive allosteric modulators of MrgX1, primary screen, HEK293 cells, Fluo-4 calcium flux; FDSS; stronger effect = higher value; B-score at 10 µM; 0.63% of 310,000 active; AID 588675, 2011;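 active means plate-corrected calcium response at least 3 library SD above typical, normal starting fluorescence, not activating the receptor alone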;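 further: compound read alongside a low EC10 to EC30 dose of BAM8-22 agonist; peak minus trough fluorescence over baseline measured at the second addition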
MrgX1 allo conf = MrgX1 positive allosteric modulators, duplicate retest, confirmation, HEK293 cells, Fluo-4 calcium flux. shares compounds with MrgX1 allo act. Fluo-4 calcium fluorescence, FDSS. activation (ratio percentage), % at 10 µM. 13% of 1,200 active;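 active means ratio at least 3 SD above the weak peptide control, stable starting fluorescence, no direct agonism earlier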;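 further: compound followed by low BAM8-22 agonist challenge near EC20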
HEK293 Ca flux = nonspecific calcium signal in parental HEK293, confirmation, counter-screen for MrgX1 antagonist project, parental HEK293 cells, Fluo-4 calcium flux; 2% of 4,000 active; shares compounds with MrgX1 antag; Fluo-4 calcium fluorescence, FDSS; fluorescence ratio F(max-min)/F0 at 10 µM;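 active means duplicate-averaged calcium fluorescence ratio at least three times the standard deviation of buffer wells, a nonspecific response in parental cells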
HEK293 Ca counter = calcium response in parental HEK293 cells, primary screen, counter-screen for MrgX1 allosteric activator project, cell-based, Fluo-4 calcium flux, duplicate. Fluo-4 fluorescence ratio; stronger effect = higher value. shares compounds with MrgX1 antag. fluorescence ratio F(max-min)/F0 at 10 µM. 0.4% of 4,000 active. AID 624114, 2012;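 active means calcium fluorescence ratio, averaged over duplicates, at least 3 SD of the buffer-well ratio, meaning a nonspecific response in receptor-free cells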;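 further: untransfected parental HEK293 lacking MrgX1 used as counterscreen for MrgX1 allosteric activators; fluorescence change taken during the second addition on a kinetic imager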
HEK293 Ca cntr2 = calcium response in parental HEK293 cells, primary screen, counter-screen for MrgX1 agonist project, cell-based, Fluo-4 calcium flux, duplicate, agonist mode; 8.7% of 4,000 active; Fluo-4 calcium fluorescence (FDSS); stronger effect = higher value; shares compounds with MrgX1 antag; AID 624115, 2012; fluorescence ratio F(max-min)/F0 at 10 µM;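 active means calcium fluorescence ratio at least three times the spread of buffer wells, meaning a non-specific response in parental cells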
* hit, by the source's call; i = inactive; · = not tested or not shown.

SMILES	RGS4 pot	RGS4 block	MrgX1 antag	MrgX1 ag	MrgX1 allo act	MrgX1 allo conf	HEK293 Ca flux	HEK293 Ca counter	HEK293 Ca cntr2
CSCC[C@H](N)C(=O)N1CCC(C(=O)N[C@H](C)C(=O)Nc2ccc(C(C)C)cc2)CC1	i	i	i	i	i	·	·	·	·
COc1ccc(C(=O)NCC(=O)OCC(=O)c2ccc3c(c2)NC(=O)CO3)cc1	i	i	i	i	7.6*	i	i	48*	i
CCCCn1c(=O)[nH]c(=O)c2c1nc(CN1C(=O)c3ccccc3S1(=O)=O)n2CCC	i	i	i	i	i	·	·	·	·
CC(C)N1CCc2c(sc(NC(=O)c3nc4ccccc4s3)c2C(N)=O)C1	i	i	i	i	i	·	·	·	·
Cc1nc(-c2cccc(NC(=O)C3CCCCC3)c2)cs1	i	i	i	i	17*	i	i	i	i
CC(=Nc1ccc(O)cc1)c1sc2ccccc2c1O	i	i	i	i	39*	i	i	i	i
O=C(O)C(Cc1ccccc1)N1C(=O)/C(=C/c2ccccc2)SC1=S (stereo not given)	i	i	i	i	i	·	·	·	·
O=C(/C=C/c1ccco1)Nc1ccc2c(c1)OCO2	i	i	i	i	i	·	·	·	·
O=C(NCCNC(=O)c1ccc(-c2ccc(Cl)c(Cl)c2)o1)c1cnccn1	i	i	i	i	7.2*	i	i	i	i
Cc1ccccc1Oc1ncnc2sccc12	i	i	i	i	8.4*	11%*	i	i	i
Cc1cccc(C(=O)Nc2scc(CC(C)C)c2C(=O)O)c1	i	i	i	i	i	·	·	·	·
COc1cc(/C=C(\C#N)c2ccccn2)ccc1OCc1ccccc1Cl	·	·	i	i	i	·	·	·	·
O=C(CSC1=NS(=O)(=O)c2cc(Cl)ccc2N1)c1ccc(Cl)cc1	i	i	i	i	i	·	·	·	·
Cc1nc2sc(C(c3ccco3)N3CCN(C(c4ccccc4)c4ccccc4)CC3)c(O)n2n1 (stereo not given)	i	i	i	i	i	·	·	·	·
CCNc1nc(Oc2ccc(OC)cc2)cc(C(F)(F)F)n1	i	i	i	i	10*	i	i	i	i
Cc1cccc(NC(=O)C(=O)NCCc2c[nH]c3ccccc23)c1C	i	i	i	i	i	·	·	·	·
OCCn1c(-c2ccc(F)cc2)csc1=Nc1ccccc1	i	i	i	i	13*	i	i	i	i
CCCCCCC1CC(CSC(=N)N)OC1=O (stereo not given)	i	i	i	i	6.5*	i	i	i	i
CN(C)c1cccc(C(=O)NCCCSc2ccccc2)c1	i	i	i	i	i	·	·	·	·
Cc1ccc(C(=O)OCC(=O)NNC(=O)c2ccc([N+](=O)[O-])cc2)o1	i	i	i	i	i	·	·	·	·
CCCn1c(SCC(=O)Nc2cccc(C)n2)nnc1C(C)C	i	i	i	i	8.2*	i	i	i	i
Cc1cc(C)c(OCC(=O)Nc2ccccc2N2CCOCC2)c(C)c1	i	i	i	i	6.9*	i	i	i	i
Cc1ccc(OCCn2cc(/C=N/NC(=O)c3ccncc3)c3ccccc32)cc1	i	i	i	i	i	·	·	·	·
CCOc1ccc2nc(N3CCCC(C(=O)NCC4CCCO4)C3)sc2c1 (stereo not given)	i	i	i	i	6.6*	i	i	i	i
CCOC(=O)CNC(=O)N1CCCC(CCC(=O)NCc2ccc(F)c(F)c2)C1 (stereo not given)	i	i	i	i	i	·	·	·	·
SMILES	RGS4 pot	RGS4 block	MrgX1 antag	MrgX1 ag	MrgX1 allo act	MrgX1 allo conf	HEK293 Ca flux	HEK293 Ca counter	HEK293 Ca cntr2
NS(=O)(=O)c1ccc(CNc2nc(-c3cccnc3)nc3ccccc23)cc1	i	i	i	i	i	·	·	·	·
N#C/C(=N/Nc1ccc(OC(F)(F)F)cc1)C(N)=S	i	i	i	i	i	·	·	·	·
O=C(Nc1ccccn1)c1csc2c1CCCC2	i	i	i	i	8.6*	i	i	i	i
CCCCOc1ccc(C(=O)CCN2CCCCC2)cc1	i	i	i	i	7.1*	i	i	i	i
COc1ccc(NC(=O)CN(C)C(=O)CCCN2C(=O)c3cccc4cccc(c34)C2=O)cc1	i	i	i	i	i	·	·	·	·
COc1cccc(CNC(=O)CN2C(=O)CSc3ccc(S(=O)(=O)N4CCCCC4)cc32)c1	i	i	i	i	i	·	·	·	·
COc1ccc(C2=CC(c3ccc(F)cc3)n3nnnc3N2)cc1 (stereo not given)	i	i	i	i	7*	i	i	i	i
CC(=O)NC(CC(=O)N(Cc1ccccc1)c1cccc(C)c1)c1ccccc1 (stereo not given)	i	i	i	i	8.6*	i	i	i	99*
Cc1c2cnn(CC(=O)N3CCN(c4ncccn4)CC3)c(=O)c2c(C)n1Cc1ccc(F)cc1	i	i	i	i	i	·	·	·	·
CCCc1nnc(SCC(=O)Nc2ccccc2Cl)n1CC1CCCO1 (stereo not given)	i	i	i	i	i	·	·	·	·
Cc1ccc(C)c(NC(=S)NC(NC(=O)N(C)C)C(Cl)(Cl)Cl)c1 (stereo not given)	i	i	i	i	i	·	·	·	·
